Assay results from ChEMBL document CHEMBL1124429, “Heterocyclic analogues of benzamide antiarrhythmic agents” (J Med Chem, 1989).
“And” between values parts separate entries of the source, which are not always exact repeats. Equal entries are not always repeated.

Experiments:
[1] = species: Canis familiaris; test: Percent change from control in the functional refractory period (FRP) at 10 uM conc. on Canine ventricular muscle fibre.; set-up: species or system Canis lupus familiaris, Muscle tissue
How it was run: (§1)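 Canine right ventricular papillary muscle strips were superfused at 36 ± 0.5 °C with saline gassed with 95% O2/5% CO2. Diastolic threshold was found with 2-ms stimuli at 4000 ms cycle length, then pacing at 4× threshold for 60 min equilibration. FRP was measured at 1000 ms cycle length by S1-S2 premature stimulus after every tenth S1. Conduction time came from a bipolar electrogram. Various compound concentrations were tested, one compound per strip, with vehicle controls. Percent change from control was taken at 10 µM, or the maximum change with its concentration; for N ≥ 3, mean with range.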

[2] = species: Canis familiaris; test: Maximum percent change in conduction time (CT) at 0.1 uM concentration tested on Canine ventricular muscle fibre; assay type: functional, Canis lupus familiaris, Muscle tissue; how it was run: as §1
[3] = species: Canis familiaris; test: Maximum percent change in conduction time (CT) at 10 uM concentration tested on Canine ventricular muscle fibre; assay type: functional, Canis lupus familiaris, Muscle tissue; how it was run: as §1
[4] = species: Canis familiaris; test: Maximum percent change in repolarization at 100 uM concentration on Canine Purkinje fibers.; assay type: functional, Canis lupus familiaris, Purkinje fiber
How it was run: (§2)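 Isolated canine Purkinje fibers were superfused with physiological saline gassed with 95% O2/5% CO2 (pH 7.35–7.40) at 36 ± 0.5 °C. Paced at 1.0 Hz with 2-ms pulses at twice diastolic threshold. After up to 1 h stabilization, compounds were tested over 10^-8 to 10^-3 M, 30 min per concentration, one compound per fiber, with vehicle controls. Intracellular microelectrodes (3 M KCl) recorded Vmax and APD95; maximum percent change from control is reported with its concentration.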

[5] = species: Canis familiaris; test: Percent change in repolarization at 10 Purkinje fibers.; value ranges from -19 - 1; assay type: functional, Canis lupus familiaris, Purkinje fiber
How it was run: (§3)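 Canine Purkinje fibers were held in oxygenated (95% O2–5% CO2) physiological saline, pH 7.35–7.40, at 36 ± 0.5 °C and paced at 1.0 Hz with 2-ms pulses at twice diastolic threshold. Intracellular microelectrodes (3 M KCl) recorded Vmax and APD95 simultaneously. After up to 1 h of stabilization, compounds were tested from 10^-8 to 10^-3 M with 30 min per concentration. One compound per fiber, with vehicle controls. For N ≥ 3, values are the mean with the range.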

[6] = species: Canis familiaris; test: Maximum Percent change from control in the rate of rise of phase 0 of the action potential at 30 uM concentration on Canine Purkinje fibers.; set-up: species or system Canis lupus familiaris, Purkinje fiber; settings: dog, in vitro; how it was run: as §2
[7] = species: Canis familiaris; test: Percent change from control in the rate of rise of phase 0 of the action potential at 10 uM concentration on Canine Purkinje fibers.; value ranges from -17 - -7; assay type: organism-based, Canis lupus familiaris, Purkinje fiber; settings: dog, in vitro
[8] = species: Canis familiaris; test: Maximum percent change in functional refractory period (FRP) at 1 uM on Canine ventricular muscle fibre.; set-up: species or system Canis lupus familiaris, Muscle tissue; how it was run: as §1
[9] = species: Canis familiaris; test: Maximum Percent change from control in the rate of rise of phase 0 of the action potential at 100 uM concentration on Canine Purkinje fibers.; assay type: Canis lupus familiaris, Purkinje fiber; settings: dog, in vitro; how it was run: as §2
[10] = species: Canis familiaris; test: Maximum percent change in functional refractory period (FRP) at 100 uM on Canine ventricular muscle fibre.; set-up: species or system Canis lupus familiaris, Muscle tissue; how it was run: as §1
[11] = species: Canis familiaris; test: Maximum percent change in repolarization at 30 uM concentration on Canine Purkinje fibers.; assay type: functional, Canis lupus familiaris, Purkinje fiber; how it was run: as §2
[12] = species: Canis familiaris; test: Percent change from control in conduction time (CT) at 10 uM concentration tested on Canine ventricular muscle fibre.; assay type: functional, Canis lupus familiaris, Muscle tissue; how it was run: as §1
[13] = species: Cavia porcellus; test: Concentration of compound which gives a 20% decrease in contractile force was tested on papillary muscle of guinea pig, activity was expressed as EC-20.; assay type: functional; settings: Muscle tissue
How it was run: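 Contractile force measured in an isolated cardiac muscle preparation. Value is the concentration giving a 20% decrease in force of contraction. NR marks that this decrease was not reached. Values come from individual experiments; for N ≥ 3, the mean is given with the range.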

[14] = species: Canis familiaris; test: Percent change in repolarization at 10 Purkinje fibers.; assay type: functional, Canis lupus familiaris, Purkinje fiber; how it was run: as §3
[15] = species: Canis familiaris; test: Percent change from control in the functional refractory period (FRP) at 10 uM concentration on Canine ventricular muscle fibre; value ranges from 2-17; set-up: species or system Canis lupus familiaris, Muscle tissue; how it was run: as §1
[16] = species: Canis familiaris; test: The maximum percent change from control in the rate of rise of phase 0 of the action potential at 100 uM concentration on Canine Purkinje fibers.; set-up: species or system Canis lupus familiaris, Purkinje fiber; settings: dog, in vitro; how it was run: as §3
[17] = species: Canis familiaris; test: Maximum percent change in repolarization at 10 uM concentration on Canine Purkinje fibers.; assay type: functional, Canis lupus familiaris, Purkinje fiber; how it was run: as §2
[18] = species: Canis familiaris; test: Maximum percent change in functional refractory period (FRP) at 100 uM on Canine ventricular muscle fibre; value ranges from 7-26; set-up: species or system Canis lupus familiaris, Muscle tissue; how it was run: as §1
[19] = species: Canis familiaris; test: The maximum change from control in the rate of rise of phase 0 of the action potential at 10 uM concentration on Canine Purkinje fibers.; set-up: species or system Canis lupus familiaris, Purkinje fiber; settings: dog; how it was run: as §3
[20] = species: Canis familiaris; test: Maximum percent change in conduction time (CT) at 100 uM concentration tested on Canine ventricular muscle fibre; assay type: functional, Canis lupus familiaris, Muscle tissue; how it was run: as §1
[21] = species: Canis familiaris; test: Percent change from control in conduction time (CT) at 10 uM concentration tested on Canine ventricular muscle fibre; value ranges from -12.0-2.0; assay type: functional, Canis lupus familiaris, Muscle tissue; how it was run: as §1
[22] = species: Canis familiaris; test: Percent change from control in the rate of rise of phase 0 of the action potential at 10 uM concentration on Canine Purkinje fibers; value ranges from 8.0-4.0; set-up: species or system Canis lupus familiaris, Purkinje fiber; settings: dog
[23] = species: Canis familiaris; test: Maximum percent change in conduction time (CT) at 1 uM concentration tested on Canine ventricular muscle fibre; assay type: functional, Canis lupus familiaris, Muscle tissue; how it was run: as §1
[24] = species: Canis familiaris; test: Maximum percent change in functional refractory period (FRP) at 10 uM on Canine ventricular muscle fibre.; set-up: species or system Canis lupus familiaris, Muscle tissue; how it was run: as §1
[25] = species: Canis familiaris; test: Percent change in repolarization at 10 Purkinje fibers.; value ranges from -13 - -3; assay type: functional, Canis lupus familiaris, Purkinje fiber; how it was run: as §3
[26] = species: Canis familiaris; test: Percent change from control in the rate of rise of phase 0 of the action potential at 10 uM concentration on Canine Purkinje fibers.; value ranges from -20 - -3; assay type: organism-based, Canis lupus familiaris, Purkinje fiber; settings: dog, in vitro
[27] = species: Canis familiaris; test: The maximum percent change in action potential (Vmax) at concentration observed (100 uM) was tested on Canine Purkinje fibers; set-up: species or system Canis lupus familiaris, Purkinje fiber; settings: dog; how it was run: as §3
[28] = species: Canis familiaris; test: Percent change from control in the functional refractory period (FRP) at 10 uM conc on Canine ventricular muscle fibre.; value ranges from -9-28; set-up: species or system Canis lupus familiaris, Muscle tissue; how it was run: as §1
[29] = species: Canis familiaris; test: Percent change from control in conduction time (CT) at 10 uM concentration tested on Canine ventricular muscle fibre.; value ranges from -20-2; assay type: functional, Canis lupus familiaris, Muscle tissue; how it was run: as §1
[30] = species: Canis familiaris; test: The maximum percent change in action potential (Vmax) at concentration observed (30 uM ) was tested on Canine Purkinje fibers; set-up: species or system Canis lupus familiaris, Purkinje fiber; settings: dog; how it was run: as §3

Compound: CCN(CC)CCCNC(=O)c1cc2cccc(O)c2[nH]1
- FRP [1]: 9%
- CT [2]: -8%
- CT [3]: -23%
- APD95 [4]: -53%
- APD95 [5]: -10%
- Vmax [6]: -20% and -26%
- Vmax [7]: -11%
- FRP [8]: 8%
- Vmax [9]: -45%
- FRP [10]: 19%
- APD95 [11]: -14%
- CT [12]: -3%
- EC20 [13]: 36 µM

Compound: CCN(CC)CCNC(=O)c1ccc(N)cc1 [PROCAINAMIDE]
- APD95 [14]: -1%
- APD95 [4]: 3%
- FRP [15]: 8.7%
- Vmax [16]: -10%
- APD95 [17]: 1%
- FRP [18]: 14.3%
- Vmax [19]: 4%
- CT [20]: 4%
- CT [21]: -3%
- Vmax [22]: -1.5%
- CT [23]: 5%

Compound: CCN(CC)CCCNC(=O)c1cccc2[nH]ccc12
- CT [3]: -7%
- APD95 [4]: -26%
- FRP [24]: 11%
- APD95 [17]: -3%
- APD95 [25]: -7.7%
- FRP [10]: 36%
- APD95 [11]: -22%
- CT [20]: 12%
- Vmax [26]: -11.3%
- Vmax [27]: -31%
- FRP [28]: 10%
- CT [29]: -8.8%
- Vmax [30]: -15% and -39%
